Laboratory results reported in ChEMBL document CHEMBL2146464, “Structure-activity relationship study of nitrosopyrimidines acting as antifungal agents” (Bioorg Med Chem, 2012).
Calls of active or inactive are those of the source.

Tests used:
Assay type in all cases: functional, organism-based
Trichophyton rubrum = experiment: Antifungal activity against Trichophyton rubrum CCC 110 at 0.98 to 250 ug/mL by NCCLS broth microdilution method
Method in brief: (§1)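 MIC by broth microdilution per NCCLS M27-A3/M38-A2 in RPMI-1640 buffered to pH 7.0 with MOPS. Twofold dilutions from 250–0.98 µg/mL, final DMSO ≤1%. Inoculum 1–5 × 10³ CFU/mL. Incubated in a moist dark chamber, 30 °C for Aspergillus and 28–30 °C for dermatophytes. Read visually when control growth allowed. Endpoint is the lowest concentration giving total inhibition of visible growth (MIC100).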

[1] = system: Trichophyton mentagrophytes; experiment: Antifungal activity against Trichophyton mentagrophytes ATCC 9972 at 0.98 to 250 ug/mL by NCCLS broth microdilution method; method in brief: as §1
Aspergillus niger = experiment: Antifungal activity against Aspergillus niger ATCC 9029 at 0.98 to 250 ug/mL by NCCLS broth microdilution method; method in brief: as §1
Candida albicans = experiment: Antifungal activity against Candida albicans ATCC 10231 at 0.98 to 250 ug/mL after 48 hrs by NCCLS broth microdilution method
Method in brief: (§2)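 Yeast MIC by NCCLS M27-A3 broth microdilution in RPMI-1640 buffered to pH 7.0 with MOPS. Twofold dilutions of 250–0.98 µg/mL, final DMSO ≤1%. Inoculum 1–5 × 10³ CFU/mL. Incubated at 30 °C in a moist dark chamber. Read visually at 48 h. MIC100 is the lowest concentration with no visible growth versus drug-free control.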

Aspergillus fumigatus = experiment: Antifungal activity against Aspergillus fumigatus ATCC 26934 at 0.98 to 250 ug/mL by NCCLS broth microdilution method; method in brief: as §1
Nannizzia gypsea = experiment: Antifungal activity against Microsporum gypseum CCC 115 at 0.98 to 250 ug/mL by NCCLS broth microdilution method; method in brief: as §1
Candida tropicalis = experiment: Antifungal activity against Candida tropicalis at 0.98 to 250 ug/mL after 48 hrs by NCCLS broth microdilution method; method in brief: as §2
Cryptococcus neoformans = experiment: Antifungal activity against Cryptococcus neoformans ATCC 32264 at 0.98 to 250 ug/mL after 48 hrs by NCCLS broth microdilution method; method in brief: as §2
Aspergillus flavus = experiment: Antifungal activity against Aspergillus flavus ATCC 9170 at 0.98 to 250 ug/mL by NCCLS broth microdilution method; method in brief: as §1

Measured: Activity

COc1nc(N)nc2c1NC(=O)CCN2
inactive: all assays above

CC(C)Nc1nc(N)nc(Nc2cccc(Cl)c2)c1N=O
inactive: all assays above

Nc1nc(NC2CCCCC2)c(N=O)c(N2CCCCCCCC2)n1
inactive: all assays above

CC(C)Nc1nc(N)nc(NCc2ccccc2)c1N=O
inactive: all assays above

COc1nc(N)nc(OC)c1N=O
inactive: all assays above

Nc1nc(NCc2ccccc2)c(N=O)c(NCc2ccccc2)n1
inactive: all assays above

COc1nc(NCCOC(C)=O)nc(Nc2cccc(Cl)c2)c1N=O
inactive: all assays above

CCOC(=O)C(Cc1ccccc1)Nc1nc(N)nc(OC)c1N=O (centres undefined)
inactive: all assays above

COc1nc(N)c(N=O)c(N2CCCC2)n1
inactive: all assays above

COc1nc(N)nc(NCCO)c1N=O
inactive: all assays above

COc1nc(NCCOC(C)=O)nc(Nc2ccccc2)c1N=O
inactive: all assays above

CCOC(=O)C(C)Nc1nc(N)nc(OC)c1N=O (centres undefined)
inactive: all assays above

C[C@@H]1Nc2nc(N)nc(OCC3CCCCC3)c2NC1=O
inactive: all assays above

Nc1nc(NC(CO)C(=O)O)c(N=O)c(=O)[nH]1 (centres undefined)
inactive: all assays above

CCCCNc1nc(N)nc(Nc2ccccc2)c1N=O
inactive: all assays above

CCOC(=O)[C@H](C)Nc1nc(N)nc(OCC2CCCCC2)c1N=O
inactive: all assays above

CCOC(=O)[C@H](Cc1ccccc1)Nc1nc(N)nc(OCC2CCCCC2)c1N=O
inactive: all assays above

Nc1nc(OCC2CCCCC2)c(N=O)c(OCC2CCCCC2)n1
inactive: all assays above

CCOC(=O)CCNc1nc(N)nc(Nc2ccccc2)c1N=O
inactive: all assays above

Nc1nc(NC23CC4CC(CC(C4)C2)C3)c(N=O)c(=O)[nH]1
inactive: all assays above

COc1nc(NCCO)nc(Nc2ccccc2)c1N=O
inactive: all assays above
